# Experimental data: ChEMBL document CHEMBL1145431, “Improved anti-osteoporosis potency and reduced endometrial membrane hyperplasia during hormone replacement therapy with estrogen-RGD peptide conjugates” (2007)
# Where a SMILES comes first, the peptide text is derived from it. The star is where a group is joined. X1 = C[C@]12CC[C@@H]3c4ccc(OCC(=O)*)cc4CC[C@H]3[C@@H]1CCC2O
# Key:
# Mus musculus [1] = assay: Effect on femur length in ovariectomized mouse at 0.1103 mmol/kg, ip once daily for 4 weeks; assay type: functional
# Outline: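 Female Kuiming mice (7 weeks, 30.7 ± 3.1 g) ovariectomized, sham group abdominorotomy. From day 5, i.p. once daily for 4 weeks at 110.3 × 10-3 mmol/kg in 0.5% CMC. Left femur cleaned, length measured, defatted in chloroform-methanol (2:1, 2 × 3 h), dried 120 °C 6 h for dry weight, ashed 800 °C 8 h. Mineral content = ash/dry weight. Ash dissolved in 6 N HCl and diluted. Ca by o-methylphenolphthalein complexone, P by molybdenum blue. Lungs and livers weighed directly.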
# Mus musculus [2] = assay: Effect on lenght of femur in mouse at 0.110 mmol/kg, po; assay type: functional
# Outline: (§1)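 Female Kuiming mice (7 weeks old, 30.7 ± 3.1 g) under abdominal OVX, sham group abdominorotomy only. From day 5 after surgery, dosed orally once daily for 4 weeks at 110.3 × 10-3 mmol/kg in 0.5% CMC (0.2 mL), vehicle group CMC alone. Blood drawn retro-orbitally, then left femur and organs removed under pentobarbital (40.0 mg/kg, i.p.).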
# Mus musculus [3] = assay: Effect on femur ash weight in mouse at 0.1103 mmol/kg, po; assay type: functional; outline: as §1
# Mus musculus [4] = assay: Effect on phosphorus level in mouse at 0.110 mmol/kg, po; assay type: functional; outline: as §1
# Mus musculus [5] = assay: Effect on calcium level in mouse at 0.1103 mmol/kg, po; assay type: functional; outline: as §1
# Mus musculus [6] = assay: Effect on lung weight in mouse at 0.1103 mmol/kg, po; assay type: functional; outline: as §1
# Mus musculus [7] = assay: Effect on femur ash weight in recipient mouse at 0.055 mmol/kg, ip; assay type: functional
# Outline: (§2)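 Dose-response in OVX Kuiming mice, i.p. daily for 4 weeks in 0.5% CMC at 11.03, 55.15 or 110.3 × 10-3 mmol/kg. Left femur: length, then defatting, drying at 120 °C for 6 h (dry weight), ashing at 800 °C for 8 h. Ash/dry ratio gives mineral content. Ash Ca and P measured colorimetrically. Liver, lung and spleen weighed directly. n = 12, ANOVA.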
# Mus musculus [8] = assay: Effect on serum phosphorus level in ovariectomized mouse at 0.1103 mmol/kg, ip once daily for 4 weeks; assay type: functional
# Outline: (§3)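 OVX Kuiming mice dosed i.p. daily for 4 weeks in 0.5% CMC. Blood taken retro-orbitally on the day after the last dose, stood 30 min, spun at 3000 g for 20 min, serum stored at -20 °C. Calcium by o-methylphenolphthalein complexone, phosphorus by molybdenum blue, ALP by activity with disodium phenylphosphate substrate.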
# Mus musculus [9] = assay: Effect on liver weight in mouse at 0.1103 mmol/kg, po; assay type: functional; outline: as §1
# Mus musculus [10] = assay: Effect on serum calcium level in mouse at 0.1103 mmol/kg, ip; assay type: functional; outline: as §3
# Mus musculus [11] = assay: Effect on femur length in recipient mouse at 0.055 mmol/kg, ip; assay type: functional; outline: as §2
# Mus musculus [12] = assay: Effect on serum phosphorous level in mouse at […] mmol/kg, ip; assay type: functional; outline: as §3
# Mus musculus [13] = assay: Effect on uterus weight in ovariectomized mouse at 0.1103 mmol/kg, ip once daily for 4 weeks; assay type: functional
# Outline: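 Female Kuiming mice (7 weeks old, 30.7 ± 3.1 g), abdominal OVX under pentobarbital (40.0 mg/kg i.p.). From day 5 after surgery, i.p. injection once daily for 4 weeks, compound in aqueous 0.5% CMC prepared just before use. The day after the last dose, mice were anesthetized and killed, and lungs, livers, spleens and uteri were removed and weighed directly. n = 12, ANOVA, p < 0.05.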
# Mus musculus [14] = assay: Effect on serum ALP level in mouse at 0.1103 mmol/kg, po; assay type: functional
# Outline: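 Oral OVX Kuiming mouse model, dosed daily for 4 weeks at 110.3 × 10-3 mmol/kg in 0.5% CMC. Retro-orbital blood stood 30 min at room temperature and was spun at 3000 g for 20 min. Serum kept at -20 °C. Calcium read by o-methylphenolphthalein complexone, phosphorus by molybdenum blue, ALP by activity on disodium phenylphosphate substrate.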
# Mus musculus [15] = assay: Effect on serum phosphorous level in mouse at 0.011 mmol/kg, ip; assay type: functional; conditions: in the assay text read “0.11 mmol/kg” for “0.011 mmol/kg”
# Outline: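 Dose-response in OVX Kuiming mice, i.p. daily for 4 weeks in 0.5% CMC at 11.03, 55.15 or 110.3 × 10-3 mmol/kg. Serum from retro-orbital blood (3000 g, 20 min). Calcium by o-methylphenolphthalein complexone, phosphorus by molybdenum blue, ALP by activity on disodium phenylphosphate. n = 12, ANOVA.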
# Mus musculus [16] = assay: Effect on dry weight of femurs in recipient mouse at 0.055 mmol/kg, ip; assay type: functional, Femur; outline: as §2
# Mus musculus [17] = assay: Effect on dry weight of femurs in mouse at 0.1103 mmol/kg, po; assay type: functional, Femur; outline: as §1
# Mus musculus [18] = assay: Effect on mineral level in mouse femur at 0.011 mmol/kg, ip; assay type: functional; conditions: in the assay text read “0.11 mmol/kg” for “0.011 mmol/kg”; outline: as §2
# Mus musculus [19] = assay: Effect on liver weight in mouse at 0.055 mmol/kg, ip; assay type: functional; outline: as §2
# Mus musculus [20] = assay: Effect on phosphorous level in mouse femur at 0.011 mmol/kg, ip; assay type: functional; conditions: in the assay text read “0.11 mmol/kg” for “0.011 mmol/kg”; outline: as §2
SMILES,Activity (Mus musculus [1]),Activity (Mus musculus [2]),Activity (Mus musculus [3]),Activity (Mus musculus [4]),Activity (Mus musculus [5]),Activity (Mus musculus [6]),Activity (Mus musculus [7]),Activity (Mus musculus [8]),Activity (Mus musculus [9]),Activity (Mus musculus [10]),Activity (Mus musculus [11]),Activity (Mus musculus [12]),Activity (Mus musculus [13]),Activity (Mus musculus [14]),Activity (Mus musculus [15]),Activity (Mus musculus [16]),Activity (Mus musculus [17]),Ratio (Mus musculus [18]),Activity (Mus musculus [19]),Activity (Mus musculus [20])
CC(C)[C@H](NC(=O)[C@H](CC(=O)O)NC(=O)CNC(=O)[C@H](CCCNC(=N)N)NC(=O)COc1ccc2c(c1)CC[C@@H]1[C@@H]2CC[C@]2(C)C(O)CC[C@@H]12)C(=O)O (stereo partly drawn) (X1-RGDV-OH),1.64 cm,1.614 cm,33.7 mg,24.997%,52.197%,163 mg,32.3 mg,1.6 mmol/L,1.337 g,2.005 mmol/L,1.643 cm,1.6 mmol/L,50.3 mg,34.521 U/L,1.6 mmol/L,57.5 mg,68.4 mg,0.63,1.462 g,–
C[C@]12CC[C@@H]3c4ccc(OCC(=O)N[C@@H](CCCNC(=N)N)C(=O)NCC(=O)N[C@@H](CC(=O)O)C(=O)N[C@@H](CO)C(=O)O)cc4CC[C@H]3[C@@H]1CCC2O (stereo partly drawn) (X1-RGDS-OH),1.642 cm,1.635 cm,30.4 mg,24.994%,51.988%,166 mg,31.6 mg,1.599 mmol/L,1.329 g,2.014 mmol/L,1.622 cm,1.599 mmol/L,42.5 mg,35.211 U/L,1.599 mmol/L,56.3 mg,68.6 mg,0.582,1.397 g,–
C[C@]12CC[C@@H]3c4ccc(OCC(=O)N[C@@H](CCCNC(=N)N)C(=O)NCC(=O)N[C@@H](CC(=O)O)C(=O)N[C@@H](Cc5ccccc5)C(=O)O)cc4CC[C@H]3[C@@H]1CCC2O (stereo partly drawn) (X1-RGDF-OH),1.635 cm,1.626 cm,28.7 mg,25.532%,53.001%,165 mg,31.6 mg,1.605 mmol/L,1.339 g,2.015 mmol/L,1.624 cm,1.605 mmol/L,55.4 mg,33.7 U/L,1.605 mmol/L,53.9 mg,63.1 mg,0.585,1.407 g,25.46%
